ChEMBL document CHEMBL1177816, “Epsilon substituted lysinol derivatives as HIV-1 protease inhibitors” (Bioorg Med Chem Lett, 2010)

How the values were obtained:
[1] = test system: Human immunodeficiency virus 1; experiment: Antiviral activity against HIV1 3B infected in human MT4 cells assessed as inhibition of viral spread after 3 days by p24 antigen ELISA in presence of 10% fetal bovine serum; format: functional
Procedure, shortened: (§1)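 MT-4 cells kept in RPMI 1640 with 10% heat-inactivated FBS were infected en masse with HIV-1 IIIb at multiplicity 0.01 for 24 h, then washed and plated. Serial twofold inhibitor dilutions were added and cultures ran 3 more days. Spread was read by p24 core antigen ELISA. Line 2 used 10% FBS; line 3 used cells resuspended in 50% normal human serum, giving a serum-adjusted IC95.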

Protease = Protease (Human immunodeficiency virus 1, UniProt Q9YQ12); experiment: Inhibition of HIV1 protease
[2] = AUC in Beagle dog at 4 mg/kg, po; format: ADME, organism-based, Canis lupus familiaris; parameters: dose 4 mg/kg, route oral; details: plasma
Procedure, shortened: (§2)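 Beagle dogs received 4 mg/kg orally in PEG 400. Plasma drug levels (nM) were measured over 24 h, including the 24 h trough, and oral half-life was calculated from the plasma concentration profile.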

[3] = test system: Human immunodeficiency virus 1; experiment: Antiviral activity against HIV1 3B infected in human MT4 cells assessed as inhibition of viral spread after 3 days by p24 antigen ELISA in presence of 50% normal human serum; format: functional; procedure, shortened: as §1
[4] = Half life in Beagle dog at 4 mg/kg, po; format: ADME, organism-based, Canis lupus familiaris; parameters: dose 4 mg/kg, route oral; details: in vivo; procedure, shortened: as §2
[5] = Trough plasma concentration in Beagle dog at 4 mg/kg after 24 hrs; format: ADME, organism-based, Canis lupus familiaris; parameters: dose 4 mg/kg; procedure, shortened: as §2

Protease, sequence (Q9YQ12 whole entry): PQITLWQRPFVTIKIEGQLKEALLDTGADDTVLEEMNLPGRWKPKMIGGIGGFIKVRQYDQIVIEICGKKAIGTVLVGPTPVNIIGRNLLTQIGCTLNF

Row | Structure (SMILES) | Inhibition of viral spread [1] [nM] | IC50 (Protease) [nM] | AUC [2] [nM·h] | Virucidal [3] [nM] | half-life [4] [h] | concentration at 24 h [5] [nM]
1 | COC(=O)N[C@H](C(=O)N[C@H](CO)CCC[C@@H](CO)N(CCC(C)C)S(=O)(=O)c1ccc(N)cc1)C(c1ccccc1)c1ccccc1 | 230 | 0.013 | – | – | – | –
2 | COC(=O)N[C@H](C(=O)NCCCC[C@@H](CO)N(CC(C)C)S(=O)(=O)c1ccc(N)cc1)C(c1ccccc1)c1ccccc1 [PPL-100] | – | 0.5 | – | – | – | –
3 | CC[C@@H](CCC[C@@H](CO)N(CCC(C)C)S(=O)(=O)c1ccc(N)cc1)NC(=O)[C@@H](NC(=O)OC)C(c1ccccc1)c1ccccc1 | 10 | 0.016 | 1050 | 74 | 6 | 5.1
4 | COC(=O)N[C@H](C(=O)N[C@@H](CCC[C@@H](CO)N(CCC(C)C)S(=O)(=O)c1ccc(N)cc1)C(C)C)C(c1ccccc1)c1ccccc1 | 37 | 0.1 | – | – | – | –
5 | CCC[C@@H](CCC[C@@H](CO)N(CCC(C)C)S(=O)(=O)c1ccc(N)cc1)NC(=O)[C@@H](NC(=O)OC)C(c1ccccc1)c1ccccc1 | 56 | 0.1 | – | – | – | –
6 | COC(=O)N[C@H](C(=O)N[C@H](C)CCC[C@@H](CO)N(CCC(C)C)S(=O)(=O)c1ccc(N)cc1)C(c1ccccc1)c1ccccc1 | 98 | 0.4 | – | – | – | –
7 | COC(=O)N[C@H](C(=O)N[C@@H](C)CCC[C@@H](CO)N(CCC(C)C)S(=O)(=O)c1ccc(N)cc1)C(c1ccccc1)c1ccccc1 | 6.6 | – | 320 | 120 | – | 2
8 | COC(=O)N[C@H](C(=O)NCCCC[C@@H](CO)N(CCC(C)C)S(=O)(=O)c1ccc(N)cc1)C(c1ccccc1)c1ccccc1 | 12 | 0.03 | – | 130 | – | –
